Activity calls are given as the source filed them. No cut-off for these calls is given here.
Legend:
[1] = system: Rattus norvegicus; assay: Antihypertensive activity against DOCA-salt induced hypertension in albino rat assessed as reduction in systolic blood pressure at 10 mg/kg, po up to 360 mins by tail-cuff method; type: functional, organism-based; set-up: dose 10 mg/kg; conditions: Artery
Summary of the method: (§1)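 Rats given DOCA 20 mg/kg s.c. twice weekly in olive oil for 4 weeks, with 1% w/v NaCl as drinking water, reaching systolic 160–180 mm Hg. Rats were trained in restrainer and tail-cuff sessions. Compounds in 0.5% CMC were dosed at 10 mg/kg by oral feeding needle, with vehicle and nifedipine groups. BP was read before dosing and after, with the tail warmed at 37 °C for 2–5 min. Each compound was run three times in one week and readings averaged.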

[2] = system: Rattus norvegicus; assay: Antihypertensive activity against DOCA-salt induced hypertension in albino rat assessed as reduction in systolic blood pressure at 10 mg/kg, po after 900 mins by tail-cuff method; type: functional; conditions: Artery, 15 h; summary of the method: as §1
[3] = system: Rattus norvegicus; assay: Antihypertensive activity against DOCA-salt induced hypertension in albino rat assessed as reduction in systolic blood pressure at 10 mg/kg, po after 720 mins by tail-cuff method; type: functional; conditions: Artery, 12 h; summary of the method: as §1
[4] = system: Rattus norvegicus; assay: Antihypertensive activity against DOCA-salt induced hypertension in albino rat assessed as reduction in systolic blood pressure at 10 mg/kg, po after 600 mins by tail-cuff method; type: functional; conditions: Artery, 10 h; summary of the method: as §1
[5] = system: Rattus norvegicus; assay: Antihypertensive activity against DOCA-salt induced hypertension in albino rat assessed as reduction in systolic blood pressure at 10 mg/kg, po after 360 mins by tail-cuff method; type: functional; conditions: Artery, 6 h; summary of the method: as §1
[6] = system: Rattus norvegicus; assay: Antihypertensive activity against DOCA-salt induced hypertension in albino rat assessed as reduction in systolic blood pressure at 10 mg/kg, po after 300 mins by tail-cuff method; type: functional; conditions: Artery, 5 h; summary of the method: as §1
[7] = system: Rattus norvegicus; assay: Antihypertensive activity against DOCA-salt induced hypertension in albino rat assessed as reduction in systolic blood pressure at 10 mg/kg, po after 240 mins by tail-cuff method; type: functional; conditions: Artery, 4 h; summary of the method: as §1
[8] = system: Rattus norvegicus; assay: Antihypertensive activity against DOCA-salt induced hypertension in albino rat assessed as reduction in systolic blood pressure at 10 mg/kg, po after 180 mins by tail-cuff method; type: functional; conditions: Artery, 3 h; summary of the method: as §1
[9] = system: Rattus norvegicus; assay: Antihypertensive activity against DOCA-salt induced hypertension in albino rat assessed as reduction in systolic blood pressure at 10 mg/kg, po after 120 mins by tail-cuff method; type: functional; conditions: Artery, 2 h; summary of the method: as §1
[10] = system: Rattus norvegicus; assay: Antihypertensive activity against DOCA-salt induced hypertension in albino rat assessed as reduction in systolic blood pressure at 10 mg/kg, po after 60 mins by tail-cuff method; type: functional; conditions: Artery, 1 h; summary of the method: as §1
[11] = system: Rattus norvegicus; assay: Antihypertensive activity against DOCA-salt induced hypertension in albino rat assessed as reduction in systolic blood pressure at 10 mg/kg, po after 30 mins by tail-cuff method; type: functional; conditions: Artery, 0.5 h; summary of the method: as §1
[12] = system: Rattus norvegicus; assay: Antihypertensive activity against DOCA-salt induced hypertension in albino rat assessed as reduction in systolic blood pressure at 10 mg/kg, po after 15 mins by tail-cuff method; type: functional; conditions: Artery, 0.25 h; summary of the method: as §1

Compound | Activity [1] | inhibition in vivo at 10 mg/kg [2] [%] | inhibition in vivo at 10 mg/kg [3] [%] | inhibition in vivo at 10 mg/kg [4] [%] | inhibition in vivo at 10 mg/kg [5] [%] | inhibition in vivo at 10 mg/kg [6] [%] | inhibition in vivo at 10 mg/kg [7] [%] | inhibition in vivo at 10 mg/kg [8] [%] | inhibition in vivo at 10 mg/kg [9] [%] | inhibition in vivo at 10 mg/kg [10] [%] | inhibition in vivo at 10 mg/kg [11] [%] | inhibition in vivo at 10 mg/kg [12] [%]
COc1ccc(C2N=C(SCc3ccc(Cl)cc3)NC(C)=C2C(=O)Nc2ccc(F)cc2)cc1OC (stereo unspecified) | Active | 20 | 22.2 | 26.7 | 37.1 | 31.3 | 24.1 | 20.1 | 15.5 | 10.3 | 5.7 | 3.1
CC1=C(C(=O)Nc2ccc(F)cc2)C(c2ccc([N+](=O)[O-])cc2)N=C(SCc2cccc(Cl)c2)N1 (stereo unspecified) | Active | 10.8 | 12.9 | 16.4 | 21.1 | 18.5 | 15.9 | 11.9 | 9.8 | 7.2 | 4.1 | 2.1
COc1ccc(C2N=C(SCc3ccc(F)cc3)NC(C)=C2C(=O)Nc2ccc(Br)cc2)cc1 (stereo unspecified) | Active | 15.4 | 19.1 | 24.1 | 33.5 | 26.2 | 22.1 | 17 | 12.9 | 8.7 | 6.2 | 3.6
CC1=C(C(=O)Nc2ccc(Br)cc2)C(c2ccc(Cl)cc2Cl)N=C(SCc2ccc(Cl)cc2)N1 (stereo unspecified) | Active | 22.1 | 25.8 | 30.3 | 39.7 | 38.5 | 32.3 | 23.2 | 17.5 | 11.8 | 6.7 | 4.1
CC1=C(C(=O)Nc2ccc(Br)cc2)C(c2ccc(Cl)cc2Cl)N=C(SCc2ccccc2Cl)N1 (stereo unspecified) | Active | 16.4 | 20.6 | 24.6 | 38.1 | 36.4 | 28.7 | 22.2 | 16 | 11.8 | 5.7 | 3.1
CC1=C(C(=O)Nc2ccc(F)cc2)C(c2ccc([N+](=O)[O-])cc2)N=C(SCc2ccc(Cl)cc2)N1 (stereo unspecified) | Active | 16.9 | 22.2 | 28.2 | 39.7 | 37.9 | 33.3 | 23.2 | 16 | 11.8 | 6.7 | 3.6
CC1=C(C(=O)Nc2ccc(Br)cc2)C(c2ccc(Cl)cc2Cl)N=C(SCc2ccc(F)cc2)N1 (stereo unspecified) | Active | 23.1 | 27.3 | 33.3 | 40.7 | 38.5 | 36.4 | 28.4 | 22.7 | 16.9 | 7.7 | 3.6
COc1ccc(C2N=C(SCc3cccc(Cl)c3)NC(C)=C2C(=O)Nc2ccc(Br)cc2)cc1 (stereo unspecified) | Active | 22.6 | 26.8 | 32.8 | 39.7 | 39 | 33.8 | 27.3 | 21.1 | 15.4 | 7.7 | 3.1
